Source: ChEMBL document CHEMBL1140467, “Small molecule ago-allosteric modulators of the human glucagon-like peptide-1 (hGLP-1) receptor” (Bioorg Med Chem Lett, 2007)
Activity calls are given as the source filed them. No cut-off for these calls is given here.

Legend:
[1] = biological target: T1, Glucagon-like peptide 1 receptor (Homo sapiens, UniProt P43220); experiment: Agonist activity at human GLP1 assessed as stimulation of cAMP; type: functional
Method in brief: (§1)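 cAMP production was measured in a membrane-based assay at the human GLP-1 receptor. Potency is reported as EC50 and efficacy as Emax (%).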

[2] = biological target: T1, Glucagon-like peptide 1 receptor; experiment: Agonist activity at human GLP1 assessed as stimulation of cAMP relative to cAMP; type: functional; method in brief: as §1
[3] = biological target: T1, Glucagon-like peptide 1 receptor; experiment: Effect on augmentation of [125]GLP1 binding to human GLP1; details: read-out: IC50 (the source's name)
Method in brief: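 Test agents were incubated with human GLP-1 receptor and GLP-1, and the rise in GLP-1 binding was followed across agent concentrations. IC50 is the agent concentration giving 50% of its maximal augmentation of GLP-1 binding.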

Pancreas = experiment: Effect on release of insulin in perfused rat pancreas; type: functional, tissue-based
Mus musculus = species on record: Mus musculus; experiment: Effect on release of insulin in mouse islets; type: functional

T1 sequence (P43220 whole entry): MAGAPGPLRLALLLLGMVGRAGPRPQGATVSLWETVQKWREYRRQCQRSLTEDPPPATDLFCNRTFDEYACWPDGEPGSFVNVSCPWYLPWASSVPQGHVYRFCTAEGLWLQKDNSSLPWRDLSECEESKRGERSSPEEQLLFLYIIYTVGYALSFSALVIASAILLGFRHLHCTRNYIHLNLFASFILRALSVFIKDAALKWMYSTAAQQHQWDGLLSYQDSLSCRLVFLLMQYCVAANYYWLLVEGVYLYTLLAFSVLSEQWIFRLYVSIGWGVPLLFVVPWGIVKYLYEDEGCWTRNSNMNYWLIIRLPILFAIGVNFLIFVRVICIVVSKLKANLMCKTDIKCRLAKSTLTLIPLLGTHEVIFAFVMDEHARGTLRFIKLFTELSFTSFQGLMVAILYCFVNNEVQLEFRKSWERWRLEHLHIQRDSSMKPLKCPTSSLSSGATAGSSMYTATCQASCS

| SMILES | EC50 [1] | Emax [2] | EC50 [3] | also measured |
| --- | --- | --- | --- | --- |
| COC(=O)CCNS(=O)(=O)c1ccc(CS(=O)(=O)c2nc3cc(Cl)c(Cl)cc3nc2C(C)C)cc1 | 4900 nM | 65% |  |  |
| Cc1nnc(S(=O)(=O)c2nc3cc(Cl)c(Cl)cc3nc2C(C)C)s1 | 1000 nM | 47% |  |  |
| CCN(CC)C(=O)c1nc2cc(Cl)c(Cl)cc2nc1C(C)C |  | < 2% | > 10000 nM |  |
| COC(=O)c1cc2cc(Cl)c(Cl)cc2nc1S(C)(=O)=O |  |  |  | Activity [1]: inactive |
| CS(=O)(=O)c1nc2cc(Cl)c(Cl)cc2nc1N | 6300 nM | 24% |  |  |
| CC(C)Nc1nc2cc(Cl)c([N+](=O)[O-])c(C(F)(F)F)c2nc1S(C)(=O)=O | 5000 nM | 31% |  |  |
| CCOC(=O)c1nc2cc(Cl)c(Cl)cc2nc1C(F)(F)F |  | < 2% |  |  |
| CC(C)c1nc2cc(Cl)c(Cl)cc2nc1O |  | < 2% |  |  |
| Cc1nnc([S+]([O-])c2nc3cc(Cl)c(Cl)cc3nc2C(C)C)s1 (stereo unspecified) | 5100 nM | 19% |  |  |
| CC(C)Sc1nc2cc(Cl)c(Cl)cc2nc1S(C)(=O)=O |  | 46% |  |  |
| CCCc1nc2cc(Cl)c(Cl)cc2nc1S(C)(=O)=O | 1200 nM | 68% | 404 nM |  |
| CC(C)c1nc2cc(Cl)c(Cl)cc2nc1S(=O)(=O)CCC1OCCO1 | 3000 nM | 71% | 551 nM |  |
| CC(=O)NCCNc1nc2cc(Cl)c(Cl)cc2nc1S(C)(=O)=O | 7100 nM | 22% |  |  |
| CCOC(=O)c1nc2cc(Cl)c(Cl)cc2nc1S(C)(=O)=O | > 10000 nM | 24% | 3100 nM |  |
| CCC(C)Nc1nc2cc(Cl)c(Cl)cc2nc1S(C)(=O)=O (stereo unspecified) | 175 nM | 94% |  |  |
| CCC(C)Nc1nc2cc(Cl)c([N+](=O)[O-])cc2nc1S(C)(=O)=O (stereo unspecified) | 4300 nM | 44% |  |  |
| N#Cc1nc2cc(Cl)c(Cl)cc2nc1C(F)(F)F |  | < 2% |  |  |
| CC(C)N(C)c1nc2cc(Cl)c(Cl)cc2nc1S(C)(=O)=O | 1800 nM | 75% | 460 nM |  |
| CC(C)n1c(S(C)(=O)=O)nc2cc(Cl)c(Cl)cc21 |  |  |  | Activity [1]: inactive |
| CC(C)(C)Nc1nc2cc(Cl)c(Cl)cc2nc1S(C)(=O)=O | 155 nM | 85% |  | Activity (Pancreas): Active; Activity (Mus musculus): Active |
| CC(=O)NNc1nc2cc(Cl)c(Cl)cc2nc1S(C)(=O)=O | 14000 nM | 32% |  |  |

| SMILES | EC50 [1] | Emax [2] | EC50 [3] | also measured |
| --- | --- | --- | --- | --- |
| CS(=O)(=O)c1nc2cc(Cl)c(Cl)cc2nc1NC1CCS(=O)(=O)C1 (stereo unspecified) | 1400 nM | 43% |  |  |
| CCCc1nc2cc(OC)c(OC)cc2nc1S(C)(=O)=O |  | < 2% |  |  |
| CS(=O)(=O)c1nc2cc(Cl)c(Cl)cc2nc1N1CCC(=O)N1 | 14000 nM | 38% |  |  |
| CC(C)Nc1nc2cc(Cl)c(Cl)cc2nc1S(C)(=O)=O | 214 nM | 82% | 107 nM |  |
| CC(C)Nc1nc2c([N+](=O)[O-])c(Cl)c(Cl)cc2nc1S(C)(=O)=O | 1500 nM | 38% |  |  |
| CC(C)c1nc2cc(Cl)c(Cl)cc2nc1S(=O)(=O)Cc1ccc(S(C)(=O)=O)cc1 | 1200 nM | 63% | 459 nM |  |
| CS(=O)(=O)c1nc2cc(Cl)c(Cl)cc2nc1C(F)(F)F | 2600 nM | 40% | 91 nM |  |
| CS(=O)(=O)c1nc2cc(Cl)c(Cl)cc2nc1N1CCCC1 | 2200 nM | 72% |  |  |
| CC(C)c1nc2cc(Cl)c(Cl)cc2nc1[S+](C)[O-] (stereo unspecified) | 30000 nM | 29% | 1100 nM |  |
| CN(C)c1nc2cc(Cl)c(Cl)cc2nc1S(C)(=O)=O | 2200 nM | 47% | 530 nM |  |
| CCOP(=O)(OCC)c1nc2cc(Cl)c(Cl)cc2nc1C(F)(F)F |  | < 2% |  |  |
| CCCc1nc2cc(C)c(C)cc2nc1S(C)(=O)=O |  | < 2% |  |  |
| Nc1nc2cc(Cl)c(Cl)cc2nc1C(F)(F)F |  | < 2% |  |  |
| CC(C)c1nc2cc(Cl)c(Cl)cc2nc1S(=O)(=O)Cc1ccc(S(=O)(=O)CC2CC2)cc1 | 3300 nM | 64% |  |  |
| CON(C)c1nc2cc(Cl)c(Cl)cc2nc1S(C)(=O)=O | 2600 nM | 52% |  |  |
| CCNc1nc2cc(Cl)c(Cl)cc2nc1S(C)(=O)=O | 725 nM | 46% | 109 nM |  |
| CS(=O)(=O)c1nc2cc(Cl)c(Cl)cc2nc1NC1CCCc2ccccc21 (stereo unspecified) | 433 nM | 69% |  |  |
| O=S1(=O)CCCc2nc3cc(Cl)c(Cl)cc3nc21 |  |  |  | Activity [1]: inactive |
| CC(C)(C)Nc1nc2c(Cl)cc(C(F)(F)F)cc2nc1S(C)(=O)=O | 2200 nM | 42% |  |  |
| CC(C)C(=O)c1nc2cc(Cl)c(Cl)cc2nc1C(C)C |  | < 2% | > 10000 nM |  |
| CC(C)c1nc2cc(Cl)c(Cl)cc2nc1S(C)(=O)=O | 5000 nM | 35% | 253 nM |  |
